Measured values: ChEMBL document CHEMBL1125357, “Gonadotropin-releasing hormone antagonists with N omega-triazolylornithine, -lysine, or -p-aminophenylalanine residues at positions 5 and 6” (J Med Chem, 1992)
Non-standard residues stand in square brackets, D forms with d. Residues, ends and D or L forms follow the SMILES beside them. *: point of attachment. dNva(5-oxo-5-(4-MeOPh)) = COc1ccc(C(=O)CC[C@@H](N)C(=O)O)cc1; Triazol3yl(1,2,4-5-NH2) = Nc1nc(*)n[nH]1; dPhe(4-Cl) = N[C@H](Cc1ccc(Cl)cc1)C(=O)O; d2Nal = N[C@H](Cc1ccc2ccccc2c1)C(=O)O; Lys(iPr) = CC(C)NCCCC[C@H](N)C(=O)O; d3Pal = N[C@H](Cc1cccnc1)C(=O)O; Nicotinoyl = O=C(c1cccnc1)*; dOrn = NCCC[C@@H](N)C(=O)O; Orn = NCCC[C@H](N)C(=O)O

Experiments:
[1] = target: T1, Gonadotropin-releasing hormone receptor (Homo sapiens, UniProt P30968); assay: The binding affinity towards Gonadotropin-releasing hormone receptor
T1 sequence (P30968 whole entry): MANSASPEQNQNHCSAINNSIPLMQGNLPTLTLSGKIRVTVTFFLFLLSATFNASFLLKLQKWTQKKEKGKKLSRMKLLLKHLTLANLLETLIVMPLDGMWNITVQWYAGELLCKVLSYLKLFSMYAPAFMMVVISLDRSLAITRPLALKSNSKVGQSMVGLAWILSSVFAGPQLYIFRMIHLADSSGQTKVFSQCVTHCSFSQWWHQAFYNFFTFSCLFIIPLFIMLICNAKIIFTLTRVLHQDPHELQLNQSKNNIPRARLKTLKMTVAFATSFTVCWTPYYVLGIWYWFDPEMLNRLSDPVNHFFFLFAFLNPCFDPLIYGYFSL

[2] = Retention time of the compound; format: ADME
In short: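 Peptide (0.5 mg/mL, 10 μL) was loaded in TEAP pH 7.0/CH3CN (76/24), acidified with H3PO4 where insoluble. Elution used a 30-48% CH3CN gradient over 30 min at 1.5 mL/min. Retention time is reported in minutes.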

Row | Kd [1] [nM] | RT [2] [min] | Compound
1 | 0.21 | 6.2 | CC(=O)N[C@H](Cc1ccc2ccccc2c1)C(=O)N[C@H](Cc1ccc(Cl)cc1)C(=O)N[C@H](Cc1cccnc1)C(=O)N[C@@H](CO)C(=O)N[C@@H](CCCNc1n[nH]c(N)n1)C(=O)N[C@H](CCCNc1n[nH]c(N)n1)C(=O)N[C@@H](CC(C)C)C(=O)N[C@@H](CCCCNC(C)C)C(=O)N1CCC[C@H]1C(=O)N[C@H](C)C(N)=O (Ac-[d2Nal][dPhe(4-Cl)][d3Pal]S[Orn](Triazol3yl(1,2,4-5-NH2))[dOrn](Triazol3yl(1,2,4-5-NH2))L[Lys(iPr)]P[dA]-NH2)
2 | 0.48 | 7.08 | CC(=O)N[C@H](Cc1ccc2ccccc2c1)C(=O)N[C@H](Cc1ccc(Cl)cc1)C(=O)N[C@H](Cc1cccnc1)C(=O)N[C@@H](CO)C(=O)N[C@@H](CCCCNc1n[nH]c(N)n1)C(=O)N[C@H](CCCCNc1n[nH]c(N)n1)C(=O)N[C@@H](CC(C)C)C(=O)N[C@@H](CCCCNC(C)C)C(=O)N1CCC[C@H]1C(=O)N[C@H](C)C(N)=O (Ac-[d2Nal][dPhe(4-Cl)][d3Pal]SK(Triazol3yl(1,2,4-5-NH2))[dK](Triazol3yl(1,2,4-5-NH2))L[Lys(iPr)]P[dA]-NH2)

The remaining lines, values behind:

Row | Compound | Kd [1] [nM] | RT [2] [min]
3 | CC(=O)N[C@H](Cc1ccc2ccccc2c1)C(=O)N[C@H](Cc1ccc(Cl)cc1)C(=O)N[C@H](Cc1cccnc1)C(=O)N[C@@H](CO)C(=O)N[C@@H](CCCNC(=N)N)C(=O)N[C@H](Cc1cccnc1)C(=O)N[C@@H](CC(C)C)C(=O)N[C@@H](CCCNC(=N)N)C(=O)N1CCC[C@H]1C(=O)N[C@H](C)C(N)=O | 0.24 | 14.1
4 | CC(=O)N[C@H](Cc1ccc2ccccc2c1)C(=O)N[C@H](Cc1ccc(Cl)cc1)C(=O)N[C@H](Cc1cccnc1)C(=O)N[C@@H](CO)C(=O)N[C@@H](CCCCNc1n[nH]c(N)n1)C(=O)N[C@H](CCCCNc1n[nH]c(N)n1)C(=O)N[C@@H](CC(C)C)C(=O)N[C@@H](CCCCNC(C)C)C(=O)N1CCC[C@H]1C(=O)NCC(N)=O | 0.86 | 5.53
5 | COc1ccc(C(=O)CC[C@@H](NC(=O)[C@H](CCCN=C(N)N)NC(=O)[C@H](CO)NC(=O)[C@@H](Cc2cccnc2)NC(=O)[C@@H](Cc2ccc(Cl)cc2)NC(=O)[C@@H](Cc2ccc3ccccc3c2)NC(C)=O)C(=O)N[C@@H](CC(C)C)C(=O)N[C@@H](CCCN=C(N)N)C(=O)N2CCC[C@H]2C(=O)N[C@H](C)C(N)=O)cc1 (Ac-[d2Nal][dPhe(4-Cl)][d3Pal]SR[dNva(5-oxo-5-(4-MeOPh))]LRP[dA]-NH2) | 0.67 | 22.8
6 | CC(=O)N[C@H](Cc1ccc2ccccc2c1)C(=O)N[C@H](Cc1ccc(Cl)cc1)C(=O)N[C@H](Cc1cccnc1)C(=O)N[C@@H](CO)C(=O)N[C@@H](CCCCNC(=O)c1cccnc1)C(=O)N[C@H](CCCCNC(=O)c1cccnc1)C(=O)N[C@@H](CC(C)C)C(=O)N[C@@H](CCCCNC(C)C)C(=O)N1CCC[C@H]1C(=O)N[C@H](C)C(N)=O (Ac-[d2Nal][dPhe(4-Cl)][d3Pal]SK(Nicotinoyl)[dK](Nicotinoyl)L[Lys(iPr)]P[dA]-NH2) | 0.35 | 13.6
